Measurements from ChEMBL document CHEMBL4665779, “Novel 2-Substituted 3-Hydroxy-1,6-dimethylpyridin-4(1H)-ones as Dual-Acting Biofilm Inhibitors of Pseudomonas aeruginosa” (J Med Chem, 2020).
Active and inactive are the calls of the source. The rule behind the calls is not given here.

Legend:
Pseudomonas aeruginosa [1] = assay: Antibacterial activity against Pseudomonas aeruginosa infected in African green monkey Vero cells assessed as cell survival at 20 uM pretreated for 24 hrs followed by cell addition and measured 4 hrs post-infection by MTT assay (reference value: 41.5%); assay type: functional; settings: time 28 hrs
Pseudomonas aeruginosa [2] = assay: Inhibition of biofilm formation in multidrug resistant Pseudomonas aeruginosa FB at 10 uM relative to control; assay type: functional
Pseudomonas aeruginosa [3] = assay: Binding affinity to […] overexpressed in Pseudomonas aeruginosa PAO1 assessed as inhibition of biofilm formation at 1.25 to 20 uM; settings: dose microM 1.25-20
[4] = tested on: Pseudomonas aeruginosa PAO1; assay: Induction of iron chelation in Pseudomonas aeruginosa PAO1 assessed as increase in iron deficiency by measuring change in total ferric ion concentration at 5 uM by inductively coupled plasma mass spectrometry (reference value: 1.91 +/- 0.8 uM)
Method in brief: (§1)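 PAO1 (OD600 0.05) was diluted 1:100 into ABTGC medium and grown 24 h at 37 °C with shaking, with compound; DFP at 20 μM was the reference. Pellets were washed twice in HEPES and lysed with lysozyme in 50 mM HEPES plus sonication for 30 min. Lysates were digested with 1 M nitric acid, centrifuged, and analysed by ICP-MS. Mean ± SD, triplicate.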

Pseudomonas aeruginosa [5] = assay: Inhibition of biofilm formation in multidrug resistant Pseudomonas aeruginosa 1167 at 10 uM relative to control; assay type: functional
Pseudomonas aeruginosa [6] = assay: Inhibition of biofilm formation in multidrug resistant Pseudomonas aeruginosa 1129 at 10 uM relative to control; assay type: functional
Vero = assay: Cytotoxicity against African green monkey Vero cells assessed as reduction in cell viability up to 50 uM after 16 hrs by MTT assay; assay type: cell-based; settings: chlorocebus sabaeus
Method in brief: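 Vero or LO2 cells were seeded at 5000–15000 cells/well for 16 h, PBS-washed, then exposed to compound in DMEM at 37 °C and 5% CO2 for 16 h. MTT (20 μL of 5 mg/mL) was added for 3 h, and formazan was dissolved in DMSO and read at 570 nm. Triplicate; mean ± SD.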

[7] = Metal chelating activity assessed as negative logarithm of total free ferric ion concentration in a solution under biological conditions
Method in brief: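 Fluorescence competition with CP645 (6 μM), quenched by Fe-NTA (2 μM) for 30 min before compound (60 μM) was added in Chelex-treated MOPS. Fluorescence was read after 48 h, with DFP as reference. pFe(III) was calculated from relative fluorescence as % = 11.743 pFe(III) − 169. Mean of three determinations.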

[8] = target: 3-(3-hydroxydecanoyloxy)decanoate synthase (Pseudomonas aeruginosa (strain ATCC 15692 / PAO1 / 1C / PRS 101 / LMG12228)) (UniProt Q51559); assay: Inhibition of rhlA fluorescence in Pseudomonas aeruginosa PAO1 transfected with GFP by measuring fluorescence intensity every 15 mins for 12 hrs by microtiter plate reader assay; settings: dose microM 1.25-20, time 12.0 hrs
Method in brief: (§2)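 PAO1-gfp, PAO1-lasB-gfp, PAO1-rhlA-gfp or PAO1-pqsA-gfp reporters were grown overnight in LB, then diluted in ABTGC medium to OD600 0.02, with compound at 1.25–20 μM. Controls were 0.1% DMSO and a blank. OD600 and GFP fluorescence (ex 485/em 535 nm) were read every 15 min for at least 12 h at 37 °C; triplicate.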

Pseudomonas aeruginosa [9] = assay: Inhibition of biofilm formation in multidrug resistant Pseudomonas aeruginosa 1167 at 20 uM relative to control; assay type: functional
Pseudomonas aeruginosa [10] = assay: Inhibition of biofilm formation in multidrug resistant Pseudomonas aeruginosa 1167 at 5 uM relative to control; assay type: functional
Pseudomonas aeruginosa [11] = assay: Antibiofilm activity against Pseudomonas aeruginosa PAO1 assessed as inhibition of biofilm formation at 20 uM after 24 hrs by crystal violet staining based assay relative to control; assay type: functional
Method in brief: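 PAO1 (OD600 0.05) was cultured in ABTGC medium at 37 °C for 24 h with compound (1.25–20 μM for the dose series). Wells were PBS-washed three times, methanol-fixed for 30 min, air-dried, and stained with 0.1% crystal violet for 30 min. Stain was solubilized in 33% acetic acid and read at 570 nm. Compound stocks were […]. Run in triplicate.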

Pseudomonas aeruginosa [12] = assay: Antibacterial activity against Pseudomonas aeruginosa infected in human L02 assessed as cell survival at 20 uM pretreated for 24 hrs followed by cell addition and measured 4 hrs post-infection by MTT assay (reference value: 40.7%); assay type: functional; settings: time 28 hrs
Pseudomonas aeruginosa [13] = assay: Inhibition of biofilm formation in multidrug resistant Pseudomonas aeruginosa FB at 2.5 uM relative to control; assay type: functional
[14] = tested on: Pseudomonas aeruginosa PAO1; assay: Induction of iron chelation in Pseudomonas aeruginosa PAO1 assessed as increase in iron deficiency by measuring change in total ferric ion concentration at 10 uM by inductively coupled plasma mass spectrometry (reference value: 1.91 +/- 0.8 uM); method in brief: as §1
Pseudomonas aeruginosa [15] = assay: Inhibition of biofilm formation in multidrug resistant Pseudomonas aeruginosa 1129 at 2.5 uM relative to control; assay type: functional
Pseudomonas aeruginosa [16] = assay: Antibiofilm activity against Pseudomonas aeruginosa PAO1 assessed as inhibition of biofilm formation after 18 hrs by crystal violet staining based assay; assay type: functional, organism-based; settings: PAO1, 18 h
Pseudomonas aeruginosa [17] = assay: Antibacterial activity against Pseudomonas aeruginosa infected in human L02 assessed as increase in cell survival pretreated for 24 hrs followed by cell addition and measured 4 hrs post-infection by MTT assay; assay type: functional, organism-based; settings: dose microM 1.25-20, time 28.0 hrs
Method in brief: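 P. aeruginosa cultures were grown with 0, 1.25, 2.5, 5, 10 or 20 μM compound for 24 h at 37 °C with shaking. Washed cells (in DMEM) were infected at MOI 100 for 4 h. Bacteria were then killed with 500 μg/mL gentamycin for 2 h, and cells were given 500 μg/mL MTT for 16 h. Formazan was dissolved in DMSO and read at 570 nm.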

[18] = tested on: Pseudomonas aeruginosa PAO1; assay: Induction of iron chelation in Pseudomonas aeruginosa PAO1 assessed as increase in iron deficiency by measuring ferric ion concentration inductively coupled plasma mass spectrometry; settings: dose microM 1.25-20; method in brief: as §1
[19] = target: Elastase (Pseudomonas aeruginosa (strain ATCC 15692 / PAO1 / 1C / PRS 101 / LMG12228)) (UniProt P14756); assay: Inhibition of lasB fluorescence in Pseudomonas aeruginosa PAO1 transfected with GFP by measuring fluorescence intensity every 15 mins for 12 hrs by microtiter plate reader assay; settings: dose microM 1.25-20, time 12.0 hrs; method in brief: as §2
[20] = tested on: Pseudomonas aeruginosa PAO1; assay: Induction of iron chelation in Pseudomonas aeruginosa PAO1 assessed as increase in iron deficiency by measuring change in total ferric ion concentration at 1.25 uM by inductively coupled plasma mass spectrometry (reference value: 1.91 +/- 0.8 uM); method in brief: as §1
Pseudomonas aeruginosa [21] = assay: Inhibition of swarming motility of Pseudomonas aeruginosa PAO1 measured after 16 hrs; assay type: functional, organism-based; settings: dose microM 1.25-20, time 16.0 hrs
Method in brief: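 LB plates with 0.5% agar, 0.5% casamino acids and 0.5% glucose contained compound at 0–20 μM. Plates were dried 1 h, then 1 μL PAO1 (OD600 1) was spotted on the centre. Incubation was 16 h at 37 °C; three independent experiments.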

[22] = tested on: Pseudomonas aeruginosa PAO1; assay: Induction of iron chelation in Pseudomonas aeruginosa PAO1 assessed as increase in intracellular pyochelin level at 1.25 to 20 uM in presence of 10 uM FeCl3 by fluorescence microplate reader assay; assay type: cell-based; settings: dose microM 1.25-20

Elastase (Pseudomonas aeruginosa (strain ATCC 15692 / PAO1 / 1C / PRS 101 / LMG12228)), sequence (P14756 198-498 limits assumed): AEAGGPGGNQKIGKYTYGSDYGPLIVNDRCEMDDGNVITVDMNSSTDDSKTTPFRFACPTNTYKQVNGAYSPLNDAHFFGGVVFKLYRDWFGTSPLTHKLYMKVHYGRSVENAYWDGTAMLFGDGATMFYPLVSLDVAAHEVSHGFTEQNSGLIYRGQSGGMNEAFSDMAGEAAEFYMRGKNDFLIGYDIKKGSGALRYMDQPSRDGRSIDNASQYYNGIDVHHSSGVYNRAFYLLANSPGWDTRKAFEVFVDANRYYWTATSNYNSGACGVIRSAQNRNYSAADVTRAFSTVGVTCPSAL

CCCCCCC(=O)NCc1c(O)c(=O)cc(C)n1C
survival at 20 µM (Pseudomonas aeruginosa [1]): 96.4% | inhibition at 10 µM (Pseudomonas aeruginosa [2]): 18.4% | inhibition (Pseudomonas aeruginosa [3]): Active | Activity [4]: 1.17 µM | inhibition at 10 µM (Pseudomonas aeruginosa [5]): 47.4% | inhibition at 10 µM (Pseudomonas aeruginosa [6]): 30.4% | Activity (Vero): Non-Toxic | pFe3+ [7]: 20.6 | inhibition [8]: Dose-dependent effect | inhibition at 20 µM (Pseudomonas aeruginosa [9]): 51.4% | inhibition at 5 µM (Pseudomonas aeruginosa [10]): 43.7% | inhibition at 20 µM (Pseudomonas aeruginosa [11]): 68.7% | survival at 20 µM (Pseudomonas aeruginosa [12]): 89.9% | inhibition at 2.5 µM (Pseudomonas aeruginosa [13]): -8.67% | Activity [14]: 0.97 µM | inhibition at 2.5 µM (Pseudomonas aeruginosa [15]): 21.3% | IC50 (Pseudomonas aeruginosa [16]): 6.57 µM | Activity (Pseudomonas aeruginosa [17]): Dose-dependent effect | Activity [18]: Dose-dependent effect | inhibition [19]: Dose-dependent effect | Activity [20]: 1.55 µM | inhibition (Pseudomonas aeruginosa [21]): Dose-dependent effect | Activity [22]: Active
